In the EternaBench riboswitch data:

Test system: MS2 coat protein
Experiment: apparent Kd, MS2 coat protein; higher = weaker binding; RNA-MaP array; FMN 200 µM where present
How it was run: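 Stalled E. coli RNA polymerase produced the designs on Illumina sequencing-chip clusters. SNAP-549-labelled MS2 coat protein was added from 0.7 or 1.5 nM, doubling to 3 µM, without and then with constant ligand, in 100 mM Tris-HCl pH 7.5, 80 mM KCl, 4 mM MgCl2, BSA, DTT, yeast tRNA and Tween-20. The apparent Kd is the median of filtered per-cluster fits of green signal normalised to red-channel RNA signal and control-cluster median Fmax.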

[1] = designed as: OFF switch for flavin mononucleotide, no ligand
[2] = ligand present: flavin mononucleotide, designed as: OFF switch for flavin mononucleotide
[3] = designed as: ON switch for flavin mononucleotide, no ligand
[4] = ligand present: flavin mononucleotide, designed as: ON switch for flavin mononucleotide

Sequence | apparent Kd [1] [nM] | apparent Kd [2] [nM] | apparent Kd [3] [nM] | apparent Kd [4] [nM]
GUCGUUUCUGAGGAUAUUAUUUUUUUCGAUUGAUAAGAAGGCAGUACAUGAGGAUCACCCAUGUGGGUUGUCUG | 30 | 97.3 | – | –
AACUCACAUGAGGAUCACCCAUGUGAGGAUAUGAUACUAUGUACUUCGGUACAUAGUAUCAGAAGGCAUGUGGA | 14.4 | 18.9 | – | –
AAUUAUAUACAGAAGGAGUUAUUUUGAGGAUUACUAGGAUAUGUUCACAUGAGGAUCACCCAUGUCAUAUUGGGAUUUAUUAUU | 19.5 | 26.7 | – | –
ACUUAUAGAGGAUAUACAGUUUAUUACAUGAGGAUCACCCAUGUUCUUCAAUGUAUAUAAGUAGAAGGCUAAGGAA | 35 | 175 | – | –
ACUUGGUUACAGAAGGGCAUUUAUAAUUAUCAUUACUCAUCCUAUGUUUGCAGGAUAUGUUUAACAUGAGGAUCACCCAUGUAC | – | – | 171 | 97.6
UUUGCAUUCCGAGGAUAUUCUUUUAUUGUCUUCACAUGAGGAUCACCCAUGUGGCGCUUGCGCCGGGAGAAGGCGGUUUGCUUU | – | – | 23.9 | 24.5
UGGAUGUAGGAGAAGGAGGACUUCAUGAGGAUCACCCAUGUGUUAGUACUUAGGAUAUUUGACAACAUGAGGAUCACCCAUGUC | – | – | 138 | 113
UGCGAGCAGAUCGUCCGCUCACAUGAGGAUCACCCAUGUAGGAGAAGGCGCCAUGAAGGCAGCGGCGAGGAUAUCCUCGUGGGC | 78 | 77.6 | – | –
GCCAUCGCAUGAGGAUAUGGUCACGUUUCGUGACCAGAAGGCAUGUCAAUAGACAUGAGGAUCACCCAUGUAGUUAAGAUGGCA | – | – | 680 | 59.8
CACGAUGAUGUAGGAUAUAUGCUGGAAUACAGCAUAGAAGGACAUGAGGAUCACCCAUGUAAAGUGUCUCCAAAUAACAUCGUG | 30.3 | 77.5 | – | –
UAUACACAUGAGGAUCACCCAUGUGAGGAUAUGUAAAAAAAACCGACGGUUUUUUUUUACAGAAGGCACAUAUA | 51.6 | 53.5 | – | –
CCUAGUUGGUAAGGAUAUCCUACACUGUUCUGACCCGUGCAAGCUACAUGAGGAUCACCCAUGUAGGAGAAGGUGCGUCAACGC | 9.11 | 9.13 | – | –
GAUUAAUGCAAGGAUAUGCUAUUAAUUUAUUUUGCAGAAGGUGCAACAUGAGGAUCACCCAUGUUGGAGGGUAU | 22.3 | 33.4 | – | –
GUAUUGAUAACAGGAUAUAUGAGUCCUACAUGAGGAUCACCCAUGUAGGUGAUCAGCCGUGAUUAGUAGAAGGGUUAUCAAUAC | – | – | 12.5 | 5.98
AACAGCUCGUCAGGAUAUAUUUUCUAAUUAUGUAUUUAUGUACAUGAGGAUCACCCAUGUUGUUAGUAGAAGGGACGAGCUGAA | 11.7 | 12.1 | – | –
UUGGACGUCGUAGGAUAUGUAGGAUAUUCCUACAUGAGGAUCACCCAUGUUGACAUGGAAGAUGGACAGAAGGACGAUGUCCAU | – | – | 983 | 42.1
UGUCGGAGCAGAGGAUAUUACAUGAGGAUCACCCAUGUAUGAACCAAUAGCUGGAAACAGCAAUGUAAGAAGGAUGCUCCGACA | 7.14 | 31.4 | – | –
CUGGUGUGAGGAUAUCAAAGACCUCGGGAUAGUACCGAGGAUGAGAAGGCACAUGAGGAUCACCCAUGUAACAA | 21.2 | 35.4 | – | –
UGAUAGGACAGAGGAUAUACGUAUAAUUCCUUCAACAUGAGGAUCACCCAUGUAGAAGGCUGUCCUAUCUAAGUCGGAAACGAC | 4.81 | 5.33 | – | –
AUAGCUCCCUAGAAGGGCCAACGACAAUUGCAUCACGUAGUUGGCGUAGGUAGGAUAUGGGACAUGAGGAUCACCCAUGUGUAG | – | – | 27 | 16.1
UGACACAUGAGGGUCUCCCAUGACAUGAGGAUCACCCAUGUGCAGGAUAUACGUGUGAUGGUAUAGUAGAAGGGCACUCUAUGU | 46.4 | 65.8 | – | –
CGCACUAUACAUGAGGAUCACCCAUGUUAAUAUGAGAUAGUCAGAAGGCAUUGUUUGAGAAAUUAUGAGGAUAUGAAUAGUGCG | – | – | 100 | 23.7
GGCUCCGCUCGAGGAUAUAGCUGCAUGUAGUGUCCUGAGGCACAUGAGGAUCACCCAUGUGUAGGCUAGAAGGCGACGGAAGCU | 142 | 176 | – | –
UCUAUGAAGAUUCGUCAAUACAGUUAGGAUAUGAGAGACAUGAGGAUCACCCAUGUGCAUGUUGAUUAGAAGGAACAAUUAUCU | 20.9 | 19.3 | – | –
GGAAAACAUGAGGAUCACCCAUGUGAGGAUAUCGAUGUCCAAAGGAAAGUGCGGGACUCGAGAAGGCACUUGGA | 45.4 | 39 | – | –
UAUGGUAAAGUCAGGAUAUACGUACGUCGUUCUAGGUAGAAGGGACAUGAGGAUCACCCAUGUAUGAUAGUGUU | 46.5 | 42.8 | – | –
GGGUACAUCGGAGGAUAUCAUGUAAAUACAUGAGGAUCACCCAUGUCGAUGGAGACAUCGGAGAAUGAGAAGGCCGAUGUACCG | – | – | 17.6 | 5.34

Sequence | apparent Kd [1] [nM] | apparent Kd [2] [nM] | apparent Kd [3] [nM] | apparent Kd [4] [nM]
UGUGGUGAAGUAGGAUAUCAACACACAUGAGGAUCACCCAUGUUAGAUGUGGAUGUUGUAUGUUAUGAGAAGGACUUCGGUGCG | 23.6 | 89 | – | –
GGGAAUAAACCCGUCUCCGCCCAACCAGAAGGGCACGAUAAUAUUACAUGAGGAUCACCCAUGUUGCAGGAUAUGGUGGGCCUC | – | – | 180 | 76.9
AAAAUACAUGAGGAUCACCCAUGUCAGGAUAUGCUAAAAAAAAAAUUAAAAAAAAAAUGUAGAAGGGACUAAAA | 99 | 106 | – | –
GGUACCAUCACAGGAUAUGCUUUCCUUUGGGAAGCAGAAGGGUGUAACAUGAGGAUCACCCAUGUGGUGCCAGGGCGUGAGCCC | – | – | 470 | 42.6
UAGUGCAUUAGAGGAUAUUCUUACGACACGAGUAAGACAUGAGGAUCACCCAUGUUGUGGCAUGGGAAGAAGGCUGAUGUGCUA | – | – | 60 | 14.5
GCCAUCGCAUGAGGAUAUGCUCCCGUUUCGGGAGCAGAAGGCAUGUCAUAAGACAUGAGGAUCACCCAUGUAGAUAAGAUGGCA | – | – | 310 | 11.4
GAUUAAUGCAAGGAUAUGCUAUUAUUUUAUUUUGCAGAAGGUGCAACAUGAGGAUCACCCAUGUUGGAGGGUAU | 19.8 | 29.8 | – | –
ACAUGAGGAUCACCCAUGUGUGCAUAGGAUAUUGAGGAUCAGGGAUGUUUUUUUGGAUAUGCCCACAAGAAGGAUGAAAGUAUU | – | – | 13.2 | 12.6
UGGUACUAGGGAGGAUAUGGGAAGAUACAUGAGGAUCACCCAUGUUUAAGAAUGCCGAGAGGCAACUAGAAGGCCCUCGUACCU | – | – | 432 | 20.1
AGCUGUGGCCAAGGAUAUCUAACCUUAAAUACCGACGUAUAGUCGGACAUGAGGAUCACCCAUGUGGAGAAGGUGGUCUCAGCA | 25.3 | 37.3 | – | –
AUUAUUGACAUAGGAUAUUGUUACAUGAGGAUCACCCAUGUUAUUUGGGAAUUAGGAAUAUUUUACAAGAAGGAUGUUGUUACA | – | – | 106 | 72.5
UUGGACGUCGUAGGAUAUGUAGGAUAUUCCUACAUGAGGAUCACCCAUGUCGACAUGGAAGAAGGACAGAAGGACGAUGUCCAU | – | – | 238 | 4.22
AGUCAGAGCAGAGGAUAUAUACAUGAGGAUCACCCAUGUGACUGACUAUGCUAGAAAUAGUAUGUAUAGAAGGCUGCUCUGACA | 188 | 466 | – | –
UUCUUUCCUCAUGUACAUGAGGAACAUGAGGAUCACCCAUGUAGAAGGAUUUCCCUUAAAUUAAAAUAGGAUAUACAUAUAUUU | 27.9 | 24.7 | – | –
AACGAAAGCCAAGGAUAUGCAGGUGACAUGAGGAUCACCCAUGUGGAUUGUGAUCCUUAACUGAUGCAGAAGGUGGAUCUGUUG | 513 | 322 | – | –
GCAGGCUGCUCUGAAGCUACAUUCGAGGAUAUGAUCCAAGACAUGAGGAUCACCCAUGUAGAAGAUCAGAAGGCGAUGGCUAGG | – | – | 89.8 | 9.77
UGUUAUUAGACAGGAUAUUGAAUGUUAAGUAUUAACAUGAGGAUCACCCAUGUAUUUGAUUGGUACAAGAAGGGUCAUGUUUGU | – | – | 323 | 659
GUCAGCUCGUGAGGAUAUACAACACUGCUUCGGCAGUGUAUUCAGAUCACAUGAGGAUCACCCAUGUAGAAGGCACGAGCUGAU | 12.8 | 206 | – | –
AGCACGAAAGUGCAACGAUGUAGCAGAAGGACAUGAGGAUCACCCAUGUAAGCAGUAUCUGCAAUGUAGGAUAUGCUACAUCGA | 13.6 | 119 | – | –
ACAUGAGGAUCACCCAUGUGUCAACCAGAAGGCACAUUACGUAUUUCUAUGUGUGCGUAAAUAAGUGAGGAUAUGGAUAAUAGA | – | – | 11.2 | 7.21
GCGCAAGCAUGAGGAUAUGUAUUAAAUAAUAAUACAGAAGGCAUGUCAAAUGACAUGAGGAUCACCCAUGUUGGCAAACUGCGC | – | – | 46.4 | 13
UACGUAUGAGGAUAUACAAACAGAAAAAUCAGACGUAACUGACAUGAGGAUCACCCAUGUAGAAGGCAUAUACA | 27.7 | 18.6 | – | –
UGGUACUAGGGAGGAUAUGGGAAGAUACAUGAGGAUCACCCAUGUUUAAGAAUGCCGAGAGGCAACUAGAAGGCCCUAGUAUCU | – | – | 382 | 18.9
UGUUGUAUUACAGGAUAUCUAGUAUUUUUGUUUAGAGAAGGGUAUUCACAUGAGGAUCACCCAUGUAUAUACGAGGAAGUUGUG | – | – | 57.2 | 63.7
UGACUAGUAAUGUAUCGAAAGAUCACAUGAGGAUCACCCAUGUAGGAUAUGAGCAGAAAAUCUGCUCAGAAGGACAUGCUAGUC | 5.9 | 7.36 | – | –
CAAAUUGCAGGAUAUACUGGGCCAGAGCCAUCGUGUAUUCCACAUGAGGAUCACCCAUGUAGAAGGGCACGUAC | 27.2 | 99.1 | – | –
AAUUAGGUCACAGGAUAUACUACAUCCAAUGCAGUAGAAGGGUGACACAUUCUGUGCAGACAUGAGGAUCACCCAUGUAACCAC | – | – | 11.6 | 6.39
